# Results reported in ChEMBL document CHEMBL5058577, “EUbOPEN Chemogenomics Library 2 (Multiplex)” (2022).
# System: U2OS
# Experiment: Multiplex assay against U2OS
# Format: toxicity, cell-based
# Conditions: human
# Method in brief: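 Per cents of healthy-nucleus cells form the tubulin, mitochondrial-mass and membrane-permeability phenotype values. Live cells were stained at seeding with Hoechst33342, BioTracker Green Microtubule Cytoskeleton Dye, MitoTracker Red and Annexin V Alexa Fluor 680. After compound addition they were imaged on a CQ1 microscope at 37°C and 5% CO2, and CellPathfinder machine-learning gating split them into Hoechst high-intensity objects or normal cells, normal cells into healthy, pyknosed or fragmented nuclei, and pyknosed cells into mitotic or apoptotic.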
# [1] = 12 h, 1 µM, compound concentration 1 uM, replicate 1
# [2] = 12 h, 1 µM, compound concentration 1 uM, replicate 2
# [3] = 12 h, 10 µM, compound concentration 10 uM, replicate 1
# [4] = 12 h, 10 µM, compound concentration 10 uM, replicate 2
# [5] = 24 h, 1 µM, compound concentration 1 uM, replicate 1
# [6] = 24 h, 1 µM, compound concentration 1 uM, replicate 2
# [7] = 24 h, 10 µM, compound concentration 10 uM, replicate 1
# [8] = 24 h, 10 µM, compound concentration 10 uM, replicate 2
# [9] = 48 h, 1 µM, compound concentration 1 uM, replicate 1
# [10] = 48 h, 1 µM, compound concentration 1 uM, replicate 2
# [11] = 48 h, 10 µM, compound concentration 10 uM, replicate 1
# [12] = 48 h, 10 µM, compound concentration 10 uM, replicate 2
smiles,measurement,setting,value
Cc1cnc(-c2cc(N3CCN(C(=O)CCS(C)(=O)=O)CC3)ncc2Cl)c(C)c1,Population Apoptotic (%),[1],86%
same,Population Fragmented Nuclei (%),[1],37%
same,Population Healthy Nuclei (%),[1],54%
same,Population Hoechst High Intensity Objects (%),[1],2%
same,Population Membrane Permeable-Phenotype (%),[1],10%
same,Population Mitochondria Different-Phenotype (%),[1],1%
same,Population Mitotic Cells (%),[1],13%
same,Population Normal (%),[1],97%
same,Population Pyknosed Nuclei (%),[1],8%
same,Population Tubulin-Different-Phenotype (%),[1],2%
same,Total Cell Count,[1],183
same,Population Apoptotic (%),[2],100%
same,Population Fragmented Nuclei (%),[2],18%
same,Population Healthy Nuclei (%),[2],73%
same,Population Hoechst High Intensity Objects (%),[2],1%
same,Population Mitochondria Different-Phenotype (%),[2],7%
same,Population Mitotic Cells (%),[2],0%
same,Population Normal (%),[2],98%
same,Population Tubulin-Different-Phenotype (%),[2],7%
same,Total Cell Count,[2],111
same,Population Apoptotic (%),[3],85%
same,Population Fragmented Nuclei (%),[3],24%
same,Population Healthy Nuclei (%),[3],67%
same,Population Hoechst High Intensity Objects (%),[3],1%
same,Population Membrane Permeable-Phenotype (%),[3],4%
same,Population Mitochondria Different-Phenotype (%),[3],3%
same,Population Mitotic Cells (%),[3],14%
same,Population Normal (%),[3],98%
same,Population Pyknosed Nuclei (%),[3],8%
same,Population Tubulin-Different-Phenotype (%),[3],1%
same,Total Cell Count,[3],258
same,Population Apoptotic (%),[4],75%
same,Population Fragmented Nuclei (%),[4],17%
same,Population Healthy Nuclei (%),[4],73%
same,Population Membrane Permeable-Phenotype (%),[4],20%
same,Population Mitochondria Different-Phenotype (%),[4],7%
same,Population Mitotic Cells (%),[4],25%
same,Population Pyknosed Nuclei (%),[4],9%
same,Population Tubulin-Different-Phenotype (%),[4],15%
same,Total Cell Count,[4],88
same,Population Apoptotic (%),[5],80%
same,Population Fragmented Nuclei (%),[5],30%
same,Population Healthy Nuclei (%),[5],62%
same,Population Hoechst High Intensity Objects (%),[5],2%
same,Population Membrane Permeable-Phenotype (%),[5],5%
same,Population Mitochondria Different-Phenotype (%),[5],3%
same,Population Mitotic Cells (%),[5],20%
same,Population Normal (%),[5],97%
same,Population Pyknosed Nuclei (%),[5],6%
same,Population Tubulin-Different-Phenotype (%),[5],2%
same,Total Cell Count,[5],220
same,Population Apoptotic (%),[6],90%
same,Population Fragmented Nuclei (%),[6],17%
same,Population Healthy Nuclei (%),[6],75%
same,Population Membrane Permeable-Phenotype (%),[6],8%
same,Population Mitochondria Different-Phenotype (%),[6],5%
same,Population Mitotic Cells (%),[6],10%
same,Population Pyknosed Nuclei (%),[6],7%
same,Population Tubulin-Different-Phenotype (%),[6],8%
same,Total Cell Count,[6],136
same,Population Apoptotic (%),[7],80%
same,Population Fragmented Nuclei (%),[7],20%
same,Population Healthy Nuclei (%),[7],74%
same,Population Hoechst High Intensity Objects (%),[7],2%
same,Population Membrane Permeable-Phenotype (%),[7],4%
same,Population Mitochondria Different-Phenotype (%),[7],2%
same,Population Mitotic Cells (%),[7],20%
same,Population Normal (%),[7],97%
same,Population Pyknosed Nuclei (%),[7],4%
same,Population Tubulin-Different-Phenotype (%),[7],0%
same,Total Cell Count,[7],309
same,Population Apoptotic (%),[8],85%
same,Population Fragmented Nuclei (%),[8],21%
same,Population Healthy Nuclei (%),[8],64%
same,Population Hoechst High Intensity Objects (%),[8],0%
same,Population Membrane Permeable-Phenotype (%),[8],18%
same,Population Mitochondria Different-Phenotype (%),[8],1%
same,Population Mitotic Cells (%),[8],14%
same,Population Normal (%),[8],99%
same,Population Pyknosed Nuclei (%),[8],13%
same,Population Tubulin-Different-Phenotype (%),[8],7%
same,Total Cell Count,[8],103
same,Population Apoptotic (%),[9],78%
same,Population Fragmented Nuclei (%),[9],29%
same,Population Healthy Nuclei (%),[9],63%
same,Population Hoechst High Intensity Objects (%),[9],0%
same,Population Membrane Permeable-Phenotype (%),[9],3%
same,Population Mitochondria Different-Phenotype (%),[9],2%
same,Population Mitotic Cells (%),[9],21%
same,Population Normal (%),[9],99%
same,Population Pyknosed Nuclei (%),[9],7%
same,Population Tubulin-Different-Phenotype (%),[9],1%
same,Total Cell Count,[9],325
same,Population Apoptotic (%),[10],95%
same,Population Fragmented Nuclei (%),[10],15%
same,Population Healthy Nuclei (%),[10],73%
same,Population Hoechst High Intensity Objects (%),[10],1%
same,Population Membrane Permeable-Phenotype (%),[10],4%
same,Population Mitochondria Different-Phenotype (%),[10],5%
same,Population Mitotic Cells (%),[10],5%
same,Population Normal (%),[10],98%
same,Population Pyknosed Nuclei (%),[10],10%
same,Population Tubulin-Different-Phenotype (%),[10],3%
same,Total Cell Count,[10],184
same,Population Apoptotic (%),[11],94%
same,Population Fragmented Nuclei (%),[11],11%
same,Population Healthy Nuclei (%),[11],80%
same,Population Hoechst High Intensity Objects (%),[11],1%
same,Population Membrane Permeable-Phenotype (%),[11],4%
same,Population Mitochondria Different-Phenotype (%),[11],2%
same,Population Mitotic Cells (%),[11],5%
same,Population Normal (%),[11],98%
same,Population Pyknosed Nuclei (%),[11],7%
same,Population Tubulin-Different-Phenotype (%),[11],2%
same,Total Cell Count,[11],485
same,Population Apoptotic (%),[12],100%
same,Population Fragmented Nuclei (%),[12],22%
same,Population Healthy Nuclei (%),[12],71%
same,Population Hoechst High Intensity Objects (%),[12],3%
same,Population Membrane Permeable-Phenotype (%),[12],13%
same,Population Mitochondria Different-Phenotype (%),[12],7%
same,Population Mitotic Cells (%),[12],0%
same,Population Normal (%),[12],96%
same,Population Pyknosed Nuclei (%),[12],5%
same,Population Tubulin-Different-Phenotype (%),[12],7%
same,Total Cell Count,[12],141
